Molecular target: Platelet-activating factor acetylhydrolase (Mus musculus) (UniProt Q60963)
Experiment: in vivo mouse pPAFAH activity blockade – gel-based competitive ABPP, fluorescence, in vivo study, late-stage follow-up (AID 588789)
Conditions: mouse oral dosing, brain membrane gel ABPP, HT-01; 50 mg/kg oral dose, 4 h; stronger effect = higher value
How it was run: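 Material: Mouse brain membrane proteome after oral dosing | Buffer or medium: DPBS | Timing: 4 h dosing, 30 min labelling at 37 °C | Technique: SDS-PAGE followed by in-gel fluorescence scan of pPAFAH band | Read-out: % inhibition from band density versus vehicle | Control set: Vehicle-dosed mice as high control, blank-gel region as background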

Platelet-activating factor acetylhydrolase (Mus musculus), sequence (Q60963 whole entry, looked up): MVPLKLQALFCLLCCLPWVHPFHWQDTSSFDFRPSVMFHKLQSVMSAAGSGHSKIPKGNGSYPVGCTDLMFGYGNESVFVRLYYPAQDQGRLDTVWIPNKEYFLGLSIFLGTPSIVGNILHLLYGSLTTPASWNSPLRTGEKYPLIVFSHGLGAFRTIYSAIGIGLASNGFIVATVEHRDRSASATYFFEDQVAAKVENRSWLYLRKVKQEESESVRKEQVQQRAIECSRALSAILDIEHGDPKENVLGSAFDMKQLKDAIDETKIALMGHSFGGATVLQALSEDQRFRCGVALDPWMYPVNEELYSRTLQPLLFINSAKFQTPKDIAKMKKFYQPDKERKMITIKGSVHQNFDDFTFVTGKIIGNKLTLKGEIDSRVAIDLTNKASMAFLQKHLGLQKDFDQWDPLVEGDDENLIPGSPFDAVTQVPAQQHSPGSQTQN

Work on `Cc1cc(N2CCN(C(=O)Oc3ccc(-c4ccccc4)cc3)CC2)c2ccccc2n1` yielded an inhibition of 63%.
Work on `Cc1cc(N2CCN(C(=O)Oc3ccc(-c4ccccc4)cn3)CC2)c2ccccc2n1` yielded an inhibition of 86%.

— PubChem BioAssay AID588789 (The Scripps Research Institute Molecular Screening Center, 2011)
